Published values from different studies.
Compare with care: the assays were run in different laboratories.
Nectin-4: Nectin-4 (Homo sapiens, UniProt Q96NY8)
PFF0160c: Dihydroorotate dehydrogenase (quinone), mitochondrial (PFF0160c, Plasmodium falciparum, UniProt Q08210)
SIGMAR1: Sigma non-opioid intracellular receptor 1 (SIGMAR1, Homo sapiens, UniProt Q99720)
PFF0160c E182D: Dihydroorotate dehydrogenase (quinone), mitochondrial (PFF0160c, Plasmodium falciparum, UniProt Q08210, E182D)

CCCC[C@@H]1NC(=O)[C@H](Cc2ccc(O)cc2)NC(=O)[C@@H]2CCCN2C(=O)[C@H](CC(=O)O)NC(=O)[C@H](C)NC(=O)[C@H](Cc2ccccc2)NC(=O)[C@@H]2CSCCC(=O)N3CN(CN(C3)C(=O)CCSC[C@H](NC(C)=O)C(=O)N[C@@H](CC(C)(C)C)C(=O)N3CCC[C@H]3C(=O)N[C@@H](CCC(=O)O)C(=O)N[C@H](CCCCNC(=O)CCc3cn(CCOCCOCCOCCOCCOCCC(=O)N[C@H]4CSCCC(=O)N5CN6CN(C5)C(=O)CCSC[C@H](NC(=O)[C@@H](CC(=O)O)NC(=O)[C@H](Cc5cccc7ccccc57)NC(=O)[C@@H]5CCCN5C4=O)C(=O)N[C@@H](CCSC)C(=O)N[C@@H](CCCCNC(=N)N)C(=O)N[C@@H](CC(=O)O)C(=O)N[C@@H](Cc4c[nH]c5ccccc45)C(=O)N[C@@H](CO)C(=O)N[C@@H]([C@@H](C)O)C(=O)N4CCC[C@H]4C(=O)N4C[C@H](O)C[C@H]4C(=O)N[C@@H](Cc4c[nH]c5ccccc45)C(=O)N[C@H](C(N)=O)CSCCC6=O)nn3)C(=O)N3CCC[C@H]3C(=O)N[C@@H](Cc3ccc(O)cc3)C(=O)N2)C(=O)CCSC[C@@H](C(N)=O)NC1=O — Kd (Nectin-4; binding; SPR): 2 nM
COc1nc(NCC(C)C)nc(Oc2ccc(=O)n(Cc3ccccc3)n2)n1 — IC50 (PFF0160c; enzyme activity; inhibitor; absorbance): 124 nM
CCCC[C@@H]1NC(=O)[C@H](Cc2ccc(O)cc2)NC(=O)[C@@H]2CCCN2C(=O)[C@H](CC(N)=O)NC(=O)[C@H](C)NC(=O)[C@H](Cc2ccccc2)NC(=O)[C@@H]2CSCCC(=O)N3CN(CN(C3)C(=O)CCSC[C@H](NC(C)=O)C(=O)N[C@@H](CC(C)(C)C)C(=O)N3CCC[C@H]3C(=O)N[C@@H](CCC(=O)O)C(=O)N[C@H](CCCCNC(=O)CCc3cn(CCOCCOCCOCCN(CCOCCOCCOCCC(=O)N[C@H]4CSCCC(=O)N5CN6CN(C5)C(=O)CCSC[C@H](NC(=O)[C@@H](CC(=O)O)NC(=O)[C@H](Cc5cccc7ccccc57)NC(=O)[C@@H]5CCCN5C4=O)C(=O)N[C@@H](CCSC)C(=O)N[C@@H](CCCCNC(=N)N)C(=O)N[C@@H](CC(=O)O)C(=O)N[C@@H](Cc4c[nH]c5ccccc45)C(=O)N[C@@H](CO)C(=O)N[C@@H]([C@@H](C)O)C(=O)N4CCC[C@H]4C(=O)N4C[C@H](O)C[C@H]4C(=O)N[C@@H](Cc4c[nH]c5ccccc45)C(=O)N[C@H](C(N)=O)CSCCC6=O)CCOCCOCCOCCn4cc(CCC(=O)NCCCC[C@H]5NC(=O)[C@H](CCC(=O)O)NC(=O)[C@@H]6CCCN6C(=O)[C@H](CC(C)(C)C)NC(=O)[C@@H](NC(C)=O)CSCCC(=O)N6CN7CN(C6)C(=O)CCSC[C@H](NC(=O)[C@H](Cc6ccc(O)cc6)NC(=O)[C@@H]6CCCN6C5=O)C(=O)N[C@@H](Cc5ccccc5)C(=O)N[C@@H](C)C(=O)N[C@@H](CC(N)=O)C(=O)N5CCC[C@H]5C(=O)N[C@@H](Cc5ccc(O)cc5)C(=O)N[C@@H](CCCC)C(=O)N[C@H](C(N)=O)CSCCC7=O)nn4)nn3)C(=O)N3CCC[C@H]3C(=O)N[C@@H](Cc3ccc(O)cc3)C(=O)N2)C(=O)CCSC[C@@H](C(N)=O)NC1=O — Kd (Nectin-4; binding; SPR): 1.9 nM
C/C(=C\[N+](=O)[O-])c1ccccc1 — Kd (nerA (Agrobacterium radiobacter, UniProt O31246); binding; absorbance): 730000 nM
CN(C)CCOC(C)(c1ccccc1)c1ccccn1 (stereo not drawn) — Ki (SIGMAR1; ligand displacement; radioligand): > 10000 nM
CCCC[C@@H]1NC(=O)[C@H](Cc2ccc(O)cc2)NC(=O)[C@@H]2CCCN2C(=O)[C@H](CCC(=O)O)NC(=O)[C@H](C)NC(=O)[C@H](Cc2ccccc2)NC(=O)[C@@H]2CSCCC(=O)N3CN(CN(C3)C(=O)CCSC[C@H](NC(C)=O)C(=O)N[C@@H](CC(C)(C)C)C(=O)N3CCC[C@H]3C(=O)N[C@@H](CCC(=O)O)C(=O)N[C@H](CCCCNC(=O)CCc3cn(CCOCCOCCOCCOCCOCCC(=O)N[C@H]4CSCCC(=O)N5CN6CN(C5)C(=O)CCSC[C@H](NC(=O)[C@@H](CC(=O)O)NC(=O)[C@H](Cc5cccc7ccccc57)NC(=O)[C@@H]5CCCN5C4=O)C(=O)N[C@@H](CCSC)C(=O)N[C@@H](CCCCNC(=N)N)C(=O)N[C@@H](CC(=O)O)C(=O)N[C@@H](Cc4c[nH]c5ccccc45)C(=O)N[C@@H](CO)C(=O)N[C@@H]([C@@H](C)O)C(=O)N4CCC[C@H]4C(=O)N4C[C@H](O)C[C@H]4C(=O)N[C@@H](Cc4c[nH]c5ccccc45)C(=O)N[C@H](C(N)=O)CSCCC6=O)nn3)C(=O)N3CCC[C@H]3C(=O)N[C@@H](Cc3ccc(O)cc3)C(=O)N2)C(=O)CCSC[C@@H](C(N)=O)NC1=O — Kd (Nectin-4; binding; SPR): 2.5 nM
CN1CCN(C2=Nc3cc(Cl)ccc3Nc3ccccc32)CC1 — Ki (SIGMAR1; ligand displacement; radioligand): > 10000 nM
CCc1nc2nc(C)cc(Nc3cc(C)cc(C)c3)n2n1 — IC50 (PFF0160c E182D; enzyme activity; inhibitor; absorbance): 8560 nM
CC(C)NC[C@@H](O)COc1cccc2ccccc12 — Ki (SIGMAR1; ligand displacement; radioligand): 344 nM
CCCC[C@@H]1NC(=O)[C@H](Cc2ccc(O)cc2)NC(=O)[C@@H]2CCCN2C(=O)[C@H](CC(=O)O)NC(=O)[C@H](C)NC(=O)[C@H](Cc2ccccc2)NC(=O)[C@@H]2CSCCC(=O)N3CN(CN(C3)C(=O)CCSC[C@@H](C(N)=O)NC1=O)C(=O)CCSCCC(=O)N[C@@H](CC(C)(C)C)C(=O)N1CCC[C@H]1C(=O)N[C@@H](CCC(=O)O)C(=O)N[C@H](CCCCNC(=O)CCc1cn(CCOCCOCCOCCOCCOCCC(=O)N[C@H]3CSCCC(=O)N4CN5CN(C4)C(=O)CCSC[C@H](NC(=O)[C@@H](CC(=O)O)NC(=O)[C@H](Cc4cccc6ccccc46)NC(=O)[C@@H]4CCCN4C3=O)C(=O)N[C@@H](CCSC)C(=O)N[C@@H](CCCCNC(=N)N)C(=O)N[C@@H](CC(=O)O)C(=O)N[C@@H](Cc3c[nH]c4ccccc34)C(=O)N[C@@H](CO)C(=O)N[C@@H]([C@@H](C)O)C(=O)N3CCC[C@H]3C(=O)N3C[C@H](O)C[C@H]3C(=O)N[C@@H](Cc3c[nH]c4ccccc34)C(=O)N[C@H](C(N)=O)CSCCC5=O)nn1)C(=O)N1CCC[C@H]1C(=O)N[C@@H](Cc1ccc(O)cc1)C(=O)N2 — Kd (Nectin-4; binding; SPR): 1.4 nM
Cc1cc(Nc2ccc3c(c2)CCC3)n2ncnc2n1 — IC50 (PFF0160c; enzyme activity; inhibitor; absorbance): 695 nM
Cc1c(-c2ccccc2)oc2c(C(=O)OCCN3CCCCC3)cccc2c1=O — Ki (SIGMAR1; ligand displacement; radioligand): > 10000 nM
CCC(c1ccccc1)c1nn2c(-c3cccs3)nnc2s1 (stereo not drawn) — IC50 (PFF0160c E182D; enzyme activity; inhibitor; absorbance): 171 nM
CC1CCN(CCCC(=O)c2ccc(F)cc2)CC1 — Ki (SIGMAR1; ligand displacement; radioligand): 10.1 nM
CCCC[C@@H]1NC(=O)[C@H](Cc2ccc(O)cc2)NC(=O)[C@@H]2CCCN2C(=O)[C@H](CC(=O)O)NC(=O)[C@H](C)NC(=O)[C@H](Cc2ccccc2)NC(=O)[C@@H]2CSCCC(=O)N3CN(CN(C3)C(=O)CCSC[C@@H](C(=O)N[C@@H](C)C(N)=O)NC1=O)C(=O)CCSC[C@H](NC(C)=O)C(=O)N[C@@H](CC(C)(C)C)C(=O)N1CCC[C@H]1C(=O)N[C@@H](CCC(=O)O)C(=O)N[C@H](CCCCNC(=O)CCc1cn(CCOCCOCCOCCOCCOCCC(=O)N[C@H]3CSCCC(=O)N4CN5CN(C4)C(=O)CCSC[C@H](NC(=O)[C@@H](CCC(=O)O)NC(=O)[C@H](Cc4cccc6ccccc46)NC(=O)[C@@H]4CCCN4C3=O)C(=O)N[C@@H](CC(C)C)C(=O)N[C@@H](CCCCNC(=N)N)C(=O)N[C@@H](CC(=O)O)C(=O)N[C@@H](Cc3c[nH]c4ccccc34)C(=O)N[C@@H](CO)C(=O)N[C@@H]([C@@H](C)O)C(=O)N3CCC[C@H]3C(=O)N3C[C@H](O)C[C@H]3C(=O)N[C@@H](Cc3c[nH]c4ccccc34)C(=O)N[C@H](C(N)=O)CSCCC5=O)nn1)C(=O)N1CCC[C@H]1C(=O)N[C@@H](Cc1ccc(O)cc1)C(=O)N2 — Kd (Nectin-4; binding; SPR): 4.2 nM
